Laboratory results published in the EternaBench riboswitch data.

Tested on: MS2 coat protein
Assay: apparent Kd, MS2 coat protein; higher = weaker binding; RNA-MaP array; FMN 200 µM where present
How it was run: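 Green signal from SNAP-549-labelled MS2 coat protein was normalised to red-channel RNA signal and to the median Fmax of control clusters. The protein was titrated from 0.7 or 1.5 nM, doubling to 3 µM, without and then with constant ligand, over designs transcribed by stalled E. coli RNA polymerase on Illumina sequencing-chip clusters, in 100 mM Tris-HCl pH 7.5, 80 mM KCl, 4 mM MgCl2, BSA, DTT, yeast tRNA and Tween-20. The apparent Kd is the median of filtered per-cluster binding-curve fits.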

[1] = designed as: ON switch for flavin mononucleotide, no ligand
[2] = ligand present: flavin mononucleotide, designed as: ON switch for flavin mononucleotide
[3] = designed as: OFF switch for flavin mononucleotide, no ligand
[4] = ligand present: flavin mononucleotide, designed as: OFF switch for flavin mononucleotide

Sequence: GCGUUCAUGUAGAAGGUACCUACAACAAAUUAUAACCGCUAGACACAUGAGGAUCACCCAUGUUGUAAGGAUAUACAUGAACGC
- apparent Kd [1]: 0.0252 µM
- apparent Kd [2]: 0.0171 µM

Sequence: GCGUUCUUGUAGAAGGUACAUGAAUUCUAUUUUUAACACAUGAAACAUGAGGAUCACCCAUGUUGUAAGGAUAUACAUGAACGC
- apparent Kd [1]: 0.00698 µM
- apparent Kd [2]: 0.00583 µM

Sequence: GCUAGUGCUGUGAGGAUAUGUGAUCGGAAAUGAUCGUAGAAGGCACAUGAGGAUCACCCAUGUAAGGUGCUAGU
- apparent Kd [3]: 0.287 µM
- apparent Kd [4]: 0.0376 µM

Sequence: GCUAUCGAUGUAGGAUAUGCUAGAGAAACUCUGGCAGAAGGACAUGAGGAUCACCCAUGUCAAUGGAUGGAGAGAAGAGAUGGC
- apparent Kd [3]: 0.0241 µM
- apparent Kd [4]: 0.058 µM

Sequence: GCUAUCGAUGUAGGAUAUGCUAUAGAAACUAUGGCAGAAGGACAUGAGGAUCACCCAUGUCAAUGGAUGGAGAGAAGAGAUGGC
- apparent Kd [3]: 0.0267 µM
- apparent Kd [4]: 0.0687 µM

Sequence: GCUAUCGGGUGAGGAUAUAUAAUUGUGAUUAAAAUAGAAGGCAUCUCAGAAGACAUGAGGAUCACCCAUGUAGUUAAGAUGGCA
- apparent Kd [1]: 0.0238 µM
- apparent Kd [2]: 0.0201 µM

Sequence: GCUAUUGAUGUAGGAUAUGAUAUAGAAGCUAUGUCAGAAGGACAUGAGGAUCACCCAUGUCAAUGGAUGGAGAGAAGAAAUGGC
- apparent Kd [3]: 0.0626 µM
- apparent Kd [4]: 0.075 µM

Sequence: GCUCUGUUAGGAUAUUUCGGCAUAGGUAUAACUUAAGCGUGAGAGAAGGAACAUGAGGAUCACCCAUGUUAAUC
- apparent Kd [3]: 0.0199 µM
- apparent Kd [4]: 0.0775 µM

Sequence: GCUGACGAUGUAGGAUAUCAGUAUAAUAAAUACUGAGAAGGACAUGAGGAUCACCCAUGUAAUAAACGUCAGCAGAGGAAACUC
- apparent Kd [3]: 0.0162 µM
- apparent Kd [4]: 0.0226 µM

Sequence: GCUGACGAUGUAGGAUAUCUCGACGAUAAGUCGAGAGAAGGACAUGAGGAUCACCCAUGUAACUCAACGUCAGCGAGGAAACUC
- apparent Kd [3]: 0.0178 µM
- apparent Kd [4]: 0.0206 µM

Sequence: GCUGCAUGCAGAGGAUAUGACACAUGAGGAUCACCCAUGUAAUAAAUGAGAUUUUCGAAUGUAUCUCAGAAGGCUGCAUGCAGC
- apparent Kd [3]: 0.0166 µM
- apparent Kd [4]: 0.0894 µM

Sequence: GCUGCUCAUGAGAAGGCGAUCAUGAAACAUGAUCGAGGAUAUCAUGUAAACAUGAGGAUCACCCAUGUAUGGGUAUUAUGCAGC
- apparent Kd [1]: 0.117 µM
- apparent Kd [2]: 0.0405 µM

Sequence: GCUGGAAAAGGAUAUACAUAACGUGCUUCGGCACGAGAUCUACAUGAGGAUCACCCAUGUAGAAGGUUUCCAGC
- apparent Kd [3]: 0.014 µM
- apparent Kd [4]: 0.0302 µM

Sequence: GCUGGACAUGAGGAUCACCCAUGUGAGGAUAUCGGCUGGUACGUGUUGGCUGGCAUCUCGAGAAGGCACAUAGU
- apparent Kd [3]: 0.0328 µM
- apparent Kd [4]: 0.0424 µM

Sequence: GCUGUCGCAUGAGGAUAUGGUCAGCUUUGCUGACCAGAAGGCAUGUCAAUAGACAUGAGGAUCACCCAUGUAGUUCGGGCGGCU
- apparent Kd [1]: 0.849 µM
- apparent Kd [2]: 0.0761 µM

Sequence: GCUGUGGCAUGAGGAUAUGGACAGCUUUGCUGUCCAGAAGGCAUGUCAAUAGACAUGAGGAUCACCCAUGUAGUUAACACAGCA
- apparent Kd [1]: 0.498 µM
- apparent Kd [2]: 0.0394 µM

Sequence: GCUUAUAGAGGAUAUACAGAUUAUUACAUGAGGAUCACCCAUGUUCUUCAAUGUAUAUAUGUAGAAGGCUAAGGAU
- apparent Kd [3]: 0.0616 µM
- apparent Kd [4]: 0.257 µM

Sequence: GCUUGUGAAGGAUAUACUGGAGGCGUGCGAUAGAAGCACGCACAUGAGGAUCACCCAUGUAGAAGGUCAGGCGU
- apparent Kd [3]: 0.0369 µM
- apparent Kd [4]: 0.0445 µM

Sequence: GGAAAACAUGAGGAUCACCCAUGUGAAAACGUGGGAGGAUAUGGAUGGAAACCAUACUGUCCAGAAGGCCCAUGUC
- apparent Kd [1]: 0.0676 µM
- apparent Kd [2]: 0.0189 µM

Sequence: GGAAAACAUGAGGAUCACCCAUGUGAGGAUAUCGAUGUCCAAAAACCAGUGCGGGACUCGAGAAGGCACUUGGA
- apparent Kd [3]: 0.0491 µM
- apparent Kd [4]: 0.0263 µM

Sequence: GGAAAACAUGAGGAUCACCCAUGUGAGGAUAUCGAUGUCCAACCACCCGUGCGGGACUCGAGAAGGCACUUGGA
- apparent Kd [3]: 0.0534 µM
- apparent Kd [4]: 0.146 µM

Sequence: GGAAAACAUGAGGAUCACCCAUGUGAGGAUAUCGAUGUCCAAGAAAAAGUGCGGGACUCGAGAAGGCACUUGGA
- apparent Kd [3]: 0.0589 µM
- apparent Kd [4]: 0.0368 µM

Sequence: GGAAAGAUGUUAGGAUAUGGCUUCCCGGUGAAGCCAGAAGGAACAUGAGGAUCACCCAUGUAAAGCGAGUGGCUCUUCUCUGGA
- apparent Kd [3]: 0.0186 µM
- apparent Kd [4]: 0.0659 µM

Sequence: GGAAAGUCAGGAUAUGGAUAAUAAAUACAAAUAGAAACAAACCAGAAGGGACAUGAGGAUCACCCAUGUAAACA
- apparent Kd [3]: 0.0241 µM
- apparent Kd [4]: 0.0231 µM

Sequence: GGAAAGUGAGGAUAUGGUAAUUUAAUUAUUAAUUAAUUAAUCCAGAAGGCACAUGAGGAUCACCCAUGUAAAUG
- apparent Kd [3]: 0.0359 µM
- apparent Kd [4]: 0.0616 µM

Sequence: GGAAAUCAUGUAGGAUAUGCAUGGCGAAGCUACGCAGAAGGACAUGAGGAUCACCCAUGUGCUAGCUACCGAGUUCGGUGGCAA
- apparent Kd [3]: 0.0909 µM
- apparent Kd [4]: 0.211 µM

Sequence: GGAAAUCAUGUAGGAUAUGCAUGGCGAAGCUACGCAGAAGGACAUGAGGAUCACCCAUGUUAUAGCGUCCGAGAAGGGAUGCAA
- apparent Kd [3]: 0.04 µM
- apparent Kd [4]: 0.218 µM

Sequence: GGAAAUCGUGUAGGAUAUGCAUGGCGAAGCUACGCAGAAGGACAUGAGGAUCACCCAUGUUAUAGCGUCCGAGAAAGGAUGCAA
- apparent Kd [3]: 0.011 µM
- apparent Kd [4]: 0.0674 µM
